Mot1-301 SUMO: yeast Mot1-301 growth rescue at high temperature, primary screen, SUMOylation pathway inhibitor project, S. cerevisiae, ATP luminescence, 38.5C; S. cerevisiae Mot1-301 growth rescue; percent above DMSO median, 100 means doubled; growth rescue, % at 18.8 µM; 320,000 compounds, 1% hits; AID 2716, 2010;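 active = every valid replicate shows activation above 250% relative to neutral control wells; inactive = the rest, any valid replicate at or below 250%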;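 also: OY570 slx delta 5 strain wells were the positive control but not used for scaling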
C2C12 statin: suppressors of statin myotoxicity in C2C12 myotubes, primary screen, cell-based, single point, plate reader; C2C12 myotubes + simvastatin, ATP luminescence, 48 h; scaled: DMSO 0, geranylgeraniol control 100; rescue of ATP level, % at 7.49 µM; 330,000 compounds, 0.78% hits; AID 602340, 2012;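 active = mean ATP rescue above about 67%, or every replicate alone reaching that limit, limit read from the data, passing the limit was not always enough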;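 also: myotubes were challenged with 10 µM simvastatin during compound exposure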
Efflux pump mplx: inhibitors of Candida efflux pumps in yeast, primary screen, S. cerevisiae, Nile Red, multiplex; inhibition, % at 10 µM; S. cerevisiae Candida pump triplex; 330,000 compounds, 0.44% hits;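 active = plate passing quality check with inhibition over a set limit, or well fluorescence over plate mean plus 4 SD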;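 also: Nile Red retained in pooled yeast measured as flow cytometry median fluorescence; 0% = buffer negative control and 100% = Enniatin B positive control; higher means more Nile Red kept so more efflux inhibition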
Cneo AK release: Cryptococcus neoformans cell lysis inducers, primary screen, AK release luminescence, single concentration; C. neoformans lysis, adenylate kinase release luminescence, 4 h; normalised: neutral wells 0, clomiphene wells 100; lysis activity, % at 15 µM; 360,000 compounds, 0.2% hits;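 active = mean lysis activity across replicates of at least 80%, whatever share of replicates individually reach that level; inactive = mean lysis activity below 80%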
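Test system: log-phase Cryptococcus neoformans yeast cells. Input: 5 × 10^6 yeast cells/mL. Medium: fresh YPD growth medium. Doses: single dose. Incubation: static 4 h at 37 °C with compound, 1 h detection. Measured by: luminescent adenylate kinase detection reagent. Read-out: signal increase indicating cell lysis. Benchmarks: Clomiphene.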
Active calls of the source: *; ? = inconclusive; nt = not tested or not shown. Shown are actives, neighbours in structure and some others; about 1.8% of the full set was active somewhere.

SMILES	Mot1-301 SUMO	C2C12 statin	Efflux pump mplx	Cneo AK release
C[C@@H]1CN([C@H](C)CO)S(=O)(=O)c2ccc(C#CC3CC3)cc2O[C@@H]1CN(C)C(=O)Nc1cc(F)ccc1F	nt	9	nt	nt
CC1(C)CC(=O)C2=C(C1)OC(N)=C(C#N)C21CCC2(CC1)OCCO2	35	-4	0	-1
Cc1nc(N2CCN(c3ccccn3)CC2)c2c(C)c(C(=O)N3CCN(c4ccc(F)cc4)CC3)sc2n1	287	-22	0.5*	1
O=C(NCC(F)(F)F)[C@@H]1c2ccccc2C(=O)N(CC23CC4CC(CC(C4)C2)C3)[C@H]1c1ccc(CO)cc1	nt	nt	nt	40
CCOC(=O)c1c(C)[nH]c(C(=O)COC(=O)[C@H](C)N2C(=O)C3CCCCC3C2=O)c1C (stereo not given in full)	nt	10	nt	0
Cc1cc(C)c(O)c(CN(C)Cc2cc(Cl)cc(Cl)c2O)c1	nt	-3	nt	-12
Clc1ccc(Sc2ccc(/C=N/n3cnnc3)o2)cc1	34	-4	0	3
CCOC(=O)c1nn(-c2ccc(Cl)cc2C)ccc1=O	202	-6	0	3
Cc1c(C(=O)Nc2ccc(Cl)cn2)oc2ccccc12	-2	86*	1	-2
CC(=O)c1cccc(NC(=O)C2CCCN2S(=O)(=O)c2cccs2)c1 (stereo not given)	nt	-6	nt	11
Cn1c(SCC(=O)c2c(N)n(C)c(=O)n(C)c2=O)nnc1-c1ccccc1	13	-2	0	-1
Cc1nn(C)cc1CN(C)S(=O)(=O)c1cccc([N+](=O)[O-])c1	550*	nt	0	nt
Cc1ccc(Cc2nnc3n(-c4ccccc4)nc(C(=O)c4ccccc4)n3c2=O)cc1	-13	91*	0	4
CN(C(=O)CSc1ncccc1C(=O)O)c1ccccc1	2	-11	0	0
CSCc1c(C(=O)NC2CCCc3ccccc32)oc2ccccc12 (stereo not given)	2	102*	0	0
Cc1ccc(S(=O)(=O)N(Cc2cc3cc4c(cc3[nH]c2=O)OCCO4)CC2CCCO2)cc1 (stereo not given)	332*	-12	0	4
COC(=O)c1[nH]c2ccc(C)cc2c1NC(=O)CN1CCN(c2ccccc2)CC1	67	nt	0	nt
CCC(C)(C)NC(=O)CN(Cc1cccs1)C(=O)CNS(=O)(=O)c1ccc(C)cc1	-17	83*	0	6
S=C(NCCCc1ccccc1)Nc1ccccc1	1	-33	0	104*
COc1ccccc1NC(=O)c1ccc2nc(-c3ccccc3)c(-c3ccccc3)nc2c1	nt	84*	0	0
Cc1ccc(N(C(C)C(=O)Nc2ccc(S(=O)(=O)N3CCOCC3)cc2)S(C)(=O)=O)cc1C (stereo not given)	286*	3	0	0
CCOc1ccc(-c2c(C#N)c(N)nc3c2c(=O)n(C)c(=O)n3C)cc1OC	-7	84*	0	-4
Cc1cccc(NC(=O)CO/N=C/c2ccc3c(c2)OCO3)c1	19	nt	-2	nt
O=C(Nc1c(-c2ccccc2)nc2ccccn12)c1ccco1	-10	27	0	6
CC=Cc1ccc2n(c1=O)C[C@@H]1[C@@H](CO)[C@H](C(=O)NCc3ccc4c(c3)OCO4)[C@H]2N1C(=O)C1CC1 (mixture of isomers)	nt	14	nt	101*
SMILES	Mot1-301 SUMO	C2C12 statin	Efflux pump mplx	Cneo AK release
CCC(=O)Nc1c(C#N)c2nc3ccccc3nc2n1-c1ccccc1C	-4	192*	0	1
O=C(c1cn(-c2ccccc2)nc1-c1ccc(Cl)cc1)N1CCOCC1	331*	5	0	nt
Cc1ccc(Cl)c(OCCN2CCCC(C)C2)c1 (stereo not given)	538*	nt	0	4
O=C(NCc1ccccn1)Nc1ccccc1F	-22	-4	0	0
Cc1ccc(O)c(-c2cc(-c3cccc(Br)c3)n[nH]2)c1	280*	4	0	3
CC(C(=O)N1CCCc2ccccc21)N1C(=O)c2ccccc2C1=O (stereo not given)	13	109*	0	10
O=C(COC(=O)c1n[nH]c2ccccc12)NC(=O)NCc1ccco1	-16	73*	0	1
CC[n+]1c(/C=C/c2ccc(OC(C)=O)c(OC)c2)ccc2ccccc21	-30	0	0	-4
Cc1ccc(S(=O)(=O)N[C@H]2C=C[C@H](CC(=O)NCCCN(C)C)O[C@@H]2CO)cc1	nt	-4	nt	5
CCCCCCCC(=O)NNC(=O)Cc1ccccc1	9	nt	0	6
COc1ccc(OCC(=O)Nc2nc3ccccc3[nH]2)cc1	0	74*	0	-13
COc1ccc2nc(NC(=O)CSc3nnc(C)n3N)sc2c1	305*	-25	0	0
COc1ccccc1NC(=O)COC(=O)c1oc2ccccc2c1C	32	nt	1	0
CCOC(=O)/C=C1\SCC(=O)N1CC(=O)NC1CCCCC1	17	2	0	5
Cc1cccc(Nc2nc(N)nc(CN3CCN(c4ccccc4F)CC3)n2)c1	10	81*	0	-9
CSc1nncc(/C(C)=N\Nc2ccccc2)n1	297*	-53	0	2
c1ccc2c(c1)CCOC2CNCCCN1CCCCC1 (stereo not given)	10	91*	nt	2
O=C(CSc1nc(-c2ccccc2)c(-c2ccccc2)o1)Nc1nnc(-c2ccccc2)s1	-16	9	0	1
COc1cccc(/C=N/NC(=O)Cn2nc([N+](=O)[O-])cc2C)c1	-21	nt	0	nt
Clc1ccccc1CNc1ncnc2nc[nH]c12	6	101*	1	3
CC(C)C[C@H](NC(=O)OC(C)(C)C)C(=O)N1CCC(C(=O)N[C@@H](Cc2c[nH]c3ccccc23)C(=O)O)CC1	-10	?	0	0
O=C(O)CCN1Cc2ccccc2C1=O	29	6	0	4
Cc1ccc(S(=O)(=O)NCC(=O)OCC(=O)c2cccs2)cc1	-6	125*	0	-2
CC(=O)NC(c1cc(Cl)c2ccccc2c1O)C(C)C (stereo not given)	2	9	0	-3
CN(CC(=O)Nc1ccccc1Br)c1ncnc2sccc12	-18	-1	0	-1
CC(=O)OCC(=O)C1CCC2C3CC=C4CC(O)CCC4(C)C3CCC12C (stereo not given)	462*	-10	0	3
Nc1cccnc1Oc1ccccc1F	7	27	0	2
